Results from ChEMBL document CHEMBL4017470, “One drug for two targets: Biological evaluation of antiretroviral agents endowed with antiproliferative activity” (Bioorg Med Chem Lett, 2017).
≈ marks a conversion by molar mass, not a printed value.

What was measured:
[1] = test system: HT-29; assay: Growth inhibition of human HT-29 cells after 2 days by MTT assay; format: functional, cell-based; settings: HT-29, 48 h
[2] = Growth inhibition of BAEC after 2 days by MTT assay; format: cell-based; settings: Bos taurus, 48 h
[3] = test system: MCF7; assay: Growth inhibition of human MCF7 cells after 2 days by MTT assay; format: functional, cell-based; settings: MCF7, 48 h
[4] = Selectivity index, ratio of IC50 for BAEC cells to IC50 for human HT-29 cells; format: functional
[5] = Cytotoxicity against human TZM-b1 cells by XTT assay; format: cell-based; settings: read-out: LD50 (the source's name)
[6] = Selectivity index, ratio of IC50 for BAEC cells to IC50 for human MCF7 cells; format: functional
[7] = test system: HT-29; assay: Down regulation of hTERT expression in human HT-29 cells assessed as hTERT expression level at 1 uM after 48 hrs by RT-qPCR analysis relative to control; format: functional
Outline: (§1)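 HT-29 cells were incubated 48 h with compound, with DMSO as the vehicle control and resveratrol as the positive control. Total RNA was extracted, reverse-transcribed to cDNA, and hTERT or c-Myc quantified by RT-qPCR. Expression was normalized to β-actin and given as % of the DMSO control (100%). At least three measurements per case; mean ± SEM; one-sample t-test.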

[8] = test system: HEK293; assay: Growth inhibition of HEK293 cells after 2 days by MTT assay; format: cell-based; settings: Homo sapiens, HEK293, 48 h
[9] = Selectivity index, ratio of IC50 for BAEC cells to IC50 for human Ramos cells; format: functional
[10] = test system: Ramos; assay: Growth inhibition of human Ramos cells after 2 days by MTT assay; format: functional, cell-based; settings: 48 h
[11] = Selectivity index, ratio of IC50 for HEK293 cells to IC50 for human MCF7 cells; format: functional
[12] = Selectivity index, ratio of IC50 for HEK293 cells to IC50 for human HT-29 cells; format: functional
[13] = test system: HT-29; assay: Down regulation of c-Myc expression in human HT-29 cells assessed as c-Myc expression level at 1 uM after 48 hrs by RT-qPCR analysis relative to control; format: functional; outline: as §1
[14] = test system: Human immunodeficiency virus 1; assay: Antiviral activity against HIV-1 NL4.3 infected in human TZM-b1 cells pretreated for 1 hr followed by viral infection measured after 2 days by CPRG assay; format: functional, cell-based; settings: Human immunodeficiency virus 1, NL4.3, TZM-b1
[15] = Selectivity index, ratio of IC50 for HEK293 cells to IC50 for human Ramos cells; format: functional
[16] = Apparent permeability of the compound in phosphate buffer at pH 7.4 by PAMPA; format: physicochemical
[17] = Aqueous solubility of the compound in water at 1 mg after 24 to 36 hrs by LC-MS/MS analysis; format: physicochemical
[18] = Metabolic stability in human liver microsomes at 50 uM measured after 60 mins in presence of NADPH generating system by LC-UV-MS method; format: ADME, microsome; settings: read-out: Stability
[19] = test system: HT-29; assay: Down regulation of hTERT expression in human HT-29 cells assessed as hTERT expression level at 20 uM after 48 hrs by RT-qPCR analysis relative to control; format: functional; outline: as §1
[20] = test system: HT-29; assay: Down regulation of c-Myc expression in human HT-29 cells assessed as c-Myc expression level at 20 uM after 48 hrs by RT-qPCR analysis relative to control; format: functional; outline: as §1
[21] = test system: HT-29; assay: Down regulation of c-Myc expression in human HT-29 cells assessed as c-Myc expression level at 5 uM after 48 hrs by RT-qPCR analysis relative to control; format: functional; outline: as §1
[22] = test system: HT-29; assay: Down regulation of hTERT expression in human HT-29 cells assessed as hTERT expression level at 5 uM after 48 hrs by RT-qPCR analysis relative to control; format: functional; outline: as §1

| SMILES | IC50 [1] [µM] | IC50 [2] [µM] | IC50 [3] [µM] | Ratio IC50 [4] | CC50 [5] [µM] | Ratio IC50 [6] | Activity [7] [%] | IC50 [8] [µM] | Ratio IC50 [9] | IC50 [10] [µM] | Ratio IC50 [11] | Ratio IC50 [12] | Activity [13] [%] | IC50 [14] [µM] | Ratio IC50 [15] | Papp [16] [×10⁻⁶ cm/s] | also measured |
| --- | --- | --- | --- | --- | --- | --- | --- | --- | --- | --- | --- | --- | --- | --- | --- | --- | --- |
| O=C1/C(=C/c2ccc(-c3cc(C(F)(F)F)ccc3Cl)o2)SC(=S)N1Cc1ccc(F)cc1 | 4.6 | 2.2 | 1.2 | 0.48 | > 50 | 1.83 | 37 | 2.4 | 0.53 | 4.1 | 2 | 0.52 | 69 | 17.3 | 0.59 |  |  |
| CC(C)NCC(O)COc1cccc2ccccc12 (stereo not drawn) [PROPRANOLOL] |  |  |  |  |  |  |  |  |  |  |  |  |  |  |  | 9.68 |  |
| Cn1c(=O)c2c(ncn2C)n(C)c1=O [CAFFEINE] |  |  |  |  |  |  |  |  |  |  |  |  |  |  |  | < 0.1 |  |
| Oc1ccc(/C=C/c2cc(O)cc(O)c2)cc1 [RESVERATROL] | 137 | 57 | 34 |  |  |  | 28 | 17 |  | 37 |  |  | 47 |  |  |  |  |
| O=C1N=C(Nc2ccc(F)c(Cl)c2)S/C1=C\c1ccc(-c2ccc(C(=O)O)c(O)c2)o1 | 1.1 | 25 | 13 | 22.72 | > 50 | 1.92 | 53 | 12 | 8 | 3.1 | 0.92 | 10.91 | 60 | 1 | 3.9 | 1.58 | solubility [17]: 11.8 µM (≈ 5.41 µg/mL); remaining at 1 h, 50 µM [18]: 99.1% |
| CCc1ccc(CCNC2=NC(=O)/C(=C/c3ccc(-c4ccc(C(=O)O)c(O)c4)o3)S2)cc1 | 26 | 20 | 4.5 | 0.77 | > 50 | 4.44 |  | 3.4 | 0.54 | 37 | 0.76 | 0.13 |  | 1 | 0.09 |  | Activity [19]: 56%; Activity [20]: 67% |
| Cc1nnc(C(=O)NC(C)(C)c2nc(C(=O)NCc3ccc(F)cc3)c(O)c(=O)n2C)o1 [RALTEGRAVIR] |  |  |  |  | > 50 |  |  |  |  |  |  |  |  | 0.021 |  |  |  |
| O=C1N=C(NCCc2ccc(Cl)c(Cl)c2)S/C1=C\c1ccc(-c2ccc(C(=O)O)c(O)c2)o1 | > 100 | > 100 | > 100 |  | > 50 |  |  | > 100 |  | > 100 |  |  |  | 1.8 |  |  |  |
| O=C1N=C(N2CCOCC2)S/C1=C\c1ccc(-c2ccc(C(=O)O)c(O)c2)o1 | 2.3 | 76 | 21 | 33.04 | > 50 | 3.62 | 51 | 53 | 24.2 | 3.14 | 2.52 | 23.04 | 60 | 13.4 | 16.9 | 1.28 | solubility [17]: 9.7 µM (≈ 3.88 µg/mL); remaining at 1 h, 50 µM [18]: 98.7% |
| O=C1/C(=C/c2ccc(-c3cc(C(F)(F)F)ccc3Cl)o2)SC(=S)N1Cc1ccc(Cl)cc1 | 8.3 | 2.4 | 1.13 | 0.29 | > 50 | 2.12 |  | 4.2 | 0.63 | 3.8 | 3.72 | 0.51 |  | 6.9 | 1.1 |  | Activity [21]: 100%; Activity [22]: 53% |
| O=C(O)c1ccc(-c2ccc(/C=C3\SC(=S)N(CCc4ccc(Cl)c(Cl)c4)C3=O)o2)cc1O | > 100 | 86 | > 100 | <0.86 | > 50 | <0.86 |  | 29 | <0.86 | > 100 | <0.29 | <0.29 |  | 4.8 | <0.29 |  |  |
| C[C@]12CC[C@H]3[C@@H](CCC4=CC(=O)CC[C@@]43C)[C@@H]1CC[C@@H]2O [TESTOSTERONE] |  |  |  |  |  |  |  |  |  |  |  |  |  |  |  |  | remaining at 1 h, 50 µM [18]: 76.2% |
